Measurements taken from ChEMBL document CHEMBL4842326, “Design, synthesis and biological evaluation of 3, 4-disubstituted-imidazolidine-2, 5-dione derivatives as HDAC6 selective inhibitors” (Eur J Med Chem, 2021).

What was measured:
[1] = biological target: T1, Protein deacetylase HDAC6 (Homo sapiens, UniProt Q9UBN7); test: Inhibition of HDAC6 (unknown origin) using Ac-LeuGlyLy-s(Ac)-AMC as substrate preincubated for 10 mins followed by substrate addition and further incubated for 2 hrs by fluorescence microtiter plate reader assay
T1 sequence (Q9UBN7 whole entry): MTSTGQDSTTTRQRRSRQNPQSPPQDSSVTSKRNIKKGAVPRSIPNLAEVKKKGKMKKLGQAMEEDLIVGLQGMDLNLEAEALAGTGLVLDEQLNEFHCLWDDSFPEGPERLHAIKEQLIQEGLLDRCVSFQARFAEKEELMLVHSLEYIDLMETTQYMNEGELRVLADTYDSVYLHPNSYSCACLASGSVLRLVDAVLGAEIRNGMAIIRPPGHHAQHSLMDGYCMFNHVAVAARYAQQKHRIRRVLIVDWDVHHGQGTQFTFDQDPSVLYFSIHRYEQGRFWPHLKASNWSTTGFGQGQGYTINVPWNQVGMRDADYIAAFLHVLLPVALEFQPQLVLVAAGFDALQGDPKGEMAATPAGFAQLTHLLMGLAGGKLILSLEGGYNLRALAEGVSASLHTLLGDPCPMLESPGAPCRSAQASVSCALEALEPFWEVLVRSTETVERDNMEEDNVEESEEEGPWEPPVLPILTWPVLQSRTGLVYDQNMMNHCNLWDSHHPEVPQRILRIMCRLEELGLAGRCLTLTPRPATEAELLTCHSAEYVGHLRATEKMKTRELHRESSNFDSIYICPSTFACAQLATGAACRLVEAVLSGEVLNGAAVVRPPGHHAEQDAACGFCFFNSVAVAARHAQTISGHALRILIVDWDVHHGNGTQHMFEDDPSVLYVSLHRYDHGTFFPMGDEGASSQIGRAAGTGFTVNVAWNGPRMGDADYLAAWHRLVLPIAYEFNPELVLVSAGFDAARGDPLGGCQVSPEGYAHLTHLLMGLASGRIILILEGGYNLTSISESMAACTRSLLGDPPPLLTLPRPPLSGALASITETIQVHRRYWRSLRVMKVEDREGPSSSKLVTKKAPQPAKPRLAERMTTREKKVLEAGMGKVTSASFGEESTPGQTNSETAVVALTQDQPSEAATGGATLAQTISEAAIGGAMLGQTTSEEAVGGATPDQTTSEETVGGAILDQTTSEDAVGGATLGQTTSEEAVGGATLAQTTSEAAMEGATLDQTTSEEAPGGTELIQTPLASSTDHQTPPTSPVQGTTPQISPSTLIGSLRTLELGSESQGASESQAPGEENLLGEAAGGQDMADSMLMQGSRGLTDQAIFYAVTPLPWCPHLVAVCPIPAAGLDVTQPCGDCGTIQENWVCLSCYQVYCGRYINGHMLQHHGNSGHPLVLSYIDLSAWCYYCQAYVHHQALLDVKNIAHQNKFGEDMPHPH

[2] = organism: Homo sapiens; test: Selectivity ratio of IC50 for HDAC8 (unknown origin) to IC50 for HDAC6 (unknown origin)
[3] = biological target: T2, Histone deacetylase 2 (Homo sapiens, UniProt Q92769)
[4] = biological target: T3, Histone deacetylase 1 (Homo sapiens, UniProt Q13547); test: Inhibition of HDAC1 (unknown origin) using Ac-LeuGlyLys(Ac)-AMC as substrate preincubated for 10 mins followed by substrate addition and further incubated for incubated for 1 hrs by fluorescence microtiter plate reader assay
[5] = organism: Homo sapiens; test: Selectivity ratio of IC50 for HDAC2 (unknown origin) to IC50 for HDAC6 (unknown origin)
[6] = organism: Homo sapiens; test: Selectivity ratio of IC50 for HDAC1 (unknown origin) to IC50 for HDAC6 (unknown origin)
[7] = biological target: T4, Histone deacetylase 8 (Homo sapiens, UniProt Q9BY41); test: Inhibition of HDAC8 (unknown origin) using Ac-LeuGlyLys(tfa)-AMC as substrate preincubated for 10 mins followed by substrate addition and further incubated for incubated for 1 hrs by fluorescence microtiter plate reader assay
T4 sequence (Q9BY41 whole entry): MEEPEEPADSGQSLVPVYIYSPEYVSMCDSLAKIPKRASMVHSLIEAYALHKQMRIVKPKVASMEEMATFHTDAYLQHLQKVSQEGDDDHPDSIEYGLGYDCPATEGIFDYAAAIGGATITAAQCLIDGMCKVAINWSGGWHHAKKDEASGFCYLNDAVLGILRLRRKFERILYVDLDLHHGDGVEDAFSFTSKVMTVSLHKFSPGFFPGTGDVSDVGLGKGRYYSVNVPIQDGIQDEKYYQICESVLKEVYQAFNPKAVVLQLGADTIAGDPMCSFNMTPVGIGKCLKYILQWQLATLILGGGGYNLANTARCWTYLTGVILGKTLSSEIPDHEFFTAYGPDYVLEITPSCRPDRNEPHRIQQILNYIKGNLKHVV

[8] = biological target: T3, Histone deacetylase 1; test: Inhibition of HDAC1 (unknown origin)
[9] = biological target: Histone deacetylase 3 (Homo sapiens, UniProt O15379); test: Inhibition of HDAC3 (unknown origin)
[10] = biological target: T4, Histone deacetylase 8; test: Inhibition of HDAC8 (unknown origin)
[11] = biological target: T2, Histone deacetylase 2; test: Inhibition of HDAC2 (unknown origin)
[12] = test system: HUVEC; test: Cytotoxicity against human HUVEC cells assessed as decrease in cell viability after 48 hrs by MTT assay; format: cell-based
How it was run: (§1)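 Normal cells: HUVECs in RPMI1640 with 10% FBS plus 0.1% heparin, GEC-1 in RPMI1640 with 10% FBS. Seeded 8 h, then treated with serial dilutions for 48 h; 0.5% MTT for 4 h, supernatant removed, DMSO added, absorbance read at 570 nm.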

[13] = test system: HL-60; test: Induction of apoptosis in human HL-60 cells assessed as late apoptotic cells at 3 uM after 48 hrs by Annexin V-FITC/propidium iodide staining based flow cytometric analysis (reference value: 1.45%); format: functional
How it was run: (§2)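 HL-60 cells (1 × 10^6/well) exposed 48 h to compound dilutions, collected, PBS-washed, resuspended in Annexin V-FITC binding buffer, stained with propidium iodide and Annexin V-FITC for 15 min, then analysed by flow cytometry.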

[14] = Cytotoxicity against human GEC1 cells assessed as decrease in cell viability after 48 hrs by MTT assay; format: cell-based; conditions: GEC1, 48 h; how it was run: as §1
[15] = test system: NCI-H929; test: Antiproliferative activity against human NCI-H929 cells assessed as inhibition of cell proliferation after 48 hrs by MTT assay; format: functional, cell-based; conditions: NCI-H929, 48 h
How it was run: (§3)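 Leukemia/myeloma lines grown in RPMI1640 with 10% FBS at 37 °C, 5% CO2; seeded at 3500–4000 cells/well, cultured overnight, then exposed to serial dilutions for 48 h.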

[16] = test system: HL-60; test: Induction of apoptosis in human HL-60 cells assessed as viable cells at 3 uM after 48 hrs by Annexin V-FITC/propidium iodide staining based flow cytometric analysis (reference value: 93.4%); format: functional; conditions: read-out: Activity; how it was run: as §2
[17] = test system: HEL; test: Antiproliferative activity against human HEL cells assessed as inhibition of cell proliferation after 48 hrs by MTT assay; format: functional, cell-based; how it was run: as §3
[18] = test system: Jurkat; test: Antiproliferative activity against human Jurkat cells assessed as inhibition of cell proliferation after 48 hrs by MTT assay; format: functional, cell-based; how it was run: as §3
[19] = test system: HL-60; test: Induction of apoptosis in human HL-60 cells assessed as early apoptotic cells at 3 uM after 48 hrs by Annexin V-FITC/propidium iodide staining based flow cytometric analysis (reference value: […]%); format: functional
[20] = test system: HL-60; test: Antiproliferative activity against human HL-60 cells assessed as inhibition of cell proliferation after 48 hrs by MTT assay; format: functional, cell-based; conditions: HL-60, 48 h; how it was run: as §3
[21] = test system: KG-1; test: Antiproliferative activity against human KG-1 cells assessed as inhibition of cell proliferation after 48 hrs by MTT assay; format: functional, cell-based; conditions: KG-1, 48 h; how it was run: as §3

T2 sequence (Q92769 whole entry): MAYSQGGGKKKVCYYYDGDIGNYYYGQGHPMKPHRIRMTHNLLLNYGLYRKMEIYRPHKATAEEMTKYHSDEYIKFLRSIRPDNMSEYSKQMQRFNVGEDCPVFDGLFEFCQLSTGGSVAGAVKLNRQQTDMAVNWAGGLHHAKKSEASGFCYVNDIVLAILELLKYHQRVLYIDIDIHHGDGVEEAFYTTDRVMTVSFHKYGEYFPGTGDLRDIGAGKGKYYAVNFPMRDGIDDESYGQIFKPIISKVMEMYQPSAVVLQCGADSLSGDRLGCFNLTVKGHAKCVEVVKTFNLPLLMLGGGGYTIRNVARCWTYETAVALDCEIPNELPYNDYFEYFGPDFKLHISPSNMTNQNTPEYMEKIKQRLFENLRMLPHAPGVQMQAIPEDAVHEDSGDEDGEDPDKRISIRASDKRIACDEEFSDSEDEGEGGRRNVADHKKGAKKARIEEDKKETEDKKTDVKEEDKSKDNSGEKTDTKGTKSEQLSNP
T3 sequence (Q13547 whole entry): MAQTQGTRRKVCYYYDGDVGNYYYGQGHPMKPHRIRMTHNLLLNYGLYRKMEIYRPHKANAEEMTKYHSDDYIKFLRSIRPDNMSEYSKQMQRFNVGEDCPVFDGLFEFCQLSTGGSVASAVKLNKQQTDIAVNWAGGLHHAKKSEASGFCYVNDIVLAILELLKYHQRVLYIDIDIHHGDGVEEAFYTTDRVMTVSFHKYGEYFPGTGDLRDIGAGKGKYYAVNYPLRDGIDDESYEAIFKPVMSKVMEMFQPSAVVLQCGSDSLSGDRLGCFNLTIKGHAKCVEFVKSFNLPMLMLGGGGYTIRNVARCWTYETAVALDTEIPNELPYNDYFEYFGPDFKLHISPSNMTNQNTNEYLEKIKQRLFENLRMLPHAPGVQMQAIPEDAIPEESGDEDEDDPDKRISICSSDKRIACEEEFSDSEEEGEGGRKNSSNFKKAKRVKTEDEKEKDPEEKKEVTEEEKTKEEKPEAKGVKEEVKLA
Sequence of Histone deacetylase 3 (O15379 whole entry): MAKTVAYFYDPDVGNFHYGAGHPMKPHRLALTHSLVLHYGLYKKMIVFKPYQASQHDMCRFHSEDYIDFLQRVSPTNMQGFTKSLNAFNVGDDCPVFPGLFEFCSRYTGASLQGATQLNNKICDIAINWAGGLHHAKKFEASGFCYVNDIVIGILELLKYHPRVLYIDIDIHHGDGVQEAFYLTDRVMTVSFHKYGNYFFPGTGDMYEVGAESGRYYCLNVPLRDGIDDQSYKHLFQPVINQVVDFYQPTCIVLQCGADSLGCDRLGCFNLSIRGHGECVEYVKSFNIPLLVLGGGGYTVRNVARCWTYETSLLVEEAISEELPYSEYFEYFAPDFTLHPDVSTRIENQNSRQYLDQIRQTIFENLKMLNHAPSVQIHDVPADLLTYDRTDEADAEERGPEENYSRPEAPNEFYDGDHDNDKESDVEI

SMILES | IC50 [1] [nM] | also measured
CC(C)(C)c1ccc(CC2(c3ccccc3)NC(=O)N(Cc3ccc(C(=O)NO)cc3)C2=O)cc1 (racemic) | 115 | 
O=C(NO)c1ccc(CN2C(=O)NC(Cc3cccc4ccccc34)(c3ccccc3)C2=O)cc1 (racemic) | 91.9 | 
O=C(NO)c1ccc(CN2C(=O)C(Cc3ccccc3)N(Cc3ccc(Cl)cc3)C2=O)cc1 (racemic) | 6 | Ratio IC50 [2]: 664; IC50 [3]: 8.26 µM; IC50 [4]: 8.18 µM; Ratio IC50 [5]: 1380; Ratio IC50 [6]: 1360; IC50 [7]: 3.99 µM
CC(C)CC1C(=O)N(Cc2ccc(C(=O)NO)cc2)C(=O)N1C (racemic) | 251 | 
O=C(NO)c1ccc(CN2C(=O)CN(Cc3ccc4ccccc4c3)C2=O)cc1 | 13.1 | 
CN1CC(=O)N(Cc2ccc(C(=O)NO)cc2)C1=O | 119 | 
O=C(NO)c1ccc(CN2C(=O)C(Cc3ccccc3)N(Cc3ccccn3)C2=O)cc1 (racemic) | 4.8 | IC50 [3]: 5.08 µM; IC50 [4]: 3.42 µM; IC50 [7]: 7.83 µM
CC(C)(C)OC(=O)Nc1ccc(-c2cc(NC(=O)CCCCCCC(=O)NO)no2)cc1 |  | IC50 [8]: 271 nM; IC50 [9]: 0.42 nM; IC50 [10]: 6.85 µM; IC50 [11]: 252 nM
O=C(NO)c1ccc(CN2C(=O)C(Cc3ccccc3)N(Cc3ccc4ccccc4c3)C2=O)cc1 (racemic) | 25.1 | 
O=C(NO)c1ccc(CN2C(=O)C(Cc3ccccc3)N(Cc3ccccc3)C2=O)cc1 (racemic) | 21.3 | 
COc1ccc(CC2(c3ccccc3)NC(=O)N(Cc3ccc(C(=O)NO)cc3)C2=O)cc1 (racemic) | 72.4 | 
O=C(NO)c1ccc(CN2C(=O)CN(CCc3ccccc3)C2=O)cc1 | 21.7 | 
CC(C)CC1C(=O)N(Cc2ccc(C(=O)NO)cc2)C(=O)N1Cc1ccccc1 (racemic) | 129 | 
CCCN1C(=O)N(Cc2ccc(C(=O)NO)cc2)C(=O)C1Cc1ccccc1 (racemic) | 56.9 | 
CN1CCc2c(c3ccccc3n2Cc2ccc(C(=O)NO)cc2)C1 [TUBASTATIN A] |  | IC50 [12]: 69.2 µM; Activity [13]: 6.24%; IC50 [14]: 48.6 µM; IC50 [15]: 15.4 µM; viability at 3 µM [16]: 87.6%; IC50 [17]: 8.09 µM; IC50 [18]: 14.6 µM; Activity [19]: 6.12%; IC50 [20]: 4.09 µM; IC50 [21]: 8.82 µM
COc1ccc(CN2CC(=O)N(Cc3ccc(C(=O)NO)cc3)C2=O)cc1 | 28.2 | 
O=C(NO)c1ccc(CN2C(=O)NC(Cc3ccc4ccccc4c3)(c3ccccc3)C2=O)cc1 (racemic) | 74.6 | 
CC(C)(C)c1ccc(CN2CC(=O)N(Cc3ccc(C(=O)NO)cc3)C2=O)cc1 | 40.7 | 

SMILES | IC50 [1] [nM] | also measured
O=C(NO)c1ccc(CN2C(=O)NC(Cc3ccccc3)(c3ccccc3)C2=O)cc1 (racemic) | 71.9 | 
Cc1ccc(CC2(c3ccccc3)NC(=O)N(Cc3ccc(C(=O)NO)cc3)C2=O)cc1 (racemic) | 82.4 | 
COc1ccc(CN2C(=O)N(Cc3ccc(C(=O)NO)cc3)C(=O)C2Cc2ccccc2)cc1 (racemic) | 102 | 
O=C(NO)c1ccc(CN2C(=O)CN(Cc3ccccc3)C2=O)cc1 | 12.5 | 
CC(C)(C)c1ccc(CN2C(=O)N(Cc3ccc(C(=O)NO)cc3)C(=O)C2Cc2ccccc2)cc1 (racemic) | 139 | 
O=C(NO)c1ccc(CN2C(=O)C(Cc3ccccc3)N(Cc3ccncc3)C2=O)cc1 (racemic) | 13.9 | 
CCCC1(c2ccccc2)NC(=O)N(Cc2ccc(C(=O)NO)cc2)C1=O (racemic) | 50.9 | 
Cc1ccc(CN2C(=O)N(Cc3ccc(C(=O)NO)cc3)C(=O)C2Cc2ccccc2)cc1 (racemic) | 37.8 | 
O=C(NO)c1ccc(CN2C(=O)NC(CCc3ccccc3)(c3ccccc3)C2=O)cc1 (racemic) | 24.7 | 
O=C(NO)c1ccc(CN2C(=O)CN(Cc3ccc(Cl)cc3)C2=O)cc1 | 8.3 | IC50 [3]: 1.08 µM; IC50 [4]: 0.863 µM; IC50 [7]: 0.994 µM
O=C(NO)c1ccc(CN2C(=O)C(Cc3ccccc3)N(Cc3cccc4ccccc34)C2=O)cc1 (racemic) | 28.8 | 
CN1C(=O)N(Cc2ccc(C(=O)NO)cc2)C(=O)C1Cc1ccccc1 (racemic) | 108 | 
CCCN1CC(=O)N(Cc2ccc(C(=O)NO)cc2)C1=O | 53.4 | 
O=C(NO)c1ccc(CN2C(=O)C(Cc3ccccc3)N(CCc3ccccc3)C2=O)cc1 (racemic) | 20.2 | 
CC1(c2ccccc2)NC(=O)N(Cc2ccc(C(=O)NO)cc2)C1=O (racemic) | 74.9 | 
CCCN1C(=O)N(Cc2ccc(C(=O)NO)cc2)C(=O)C1CC(C)C (racemic) | 174 | 
O=C(NO)c1ccc(CN2C(=O)NC(Cc3ccc(Cl)cc3)(c3ccccc3)C2=O)cc1 (racemic) | 54 | 
Cc1ccc(CN2CC(=O)N(Cc3ccc(C(=O)NO)cc3)C2=O)cc1 | 17.6 | 
